Screening data: PubChem BioAssay, Broad Institute
Compounds with a hit are over-represented: about 2.2% of the library has one in this group of screens.
F508del corr: CFTR F508del correction in bronchial cells. CFBE cells, YFP halide quenching; stimulated with forskolin plus potentiator P3; % fluorescence drop versus neutral controls. activity (quench increase), % at 7.58 µM. 0.36% of 350,000 active. AID 720511;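 active means mean added fluorescence quench of at least 8% versus neutral control, with both replicates also reaching 8%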;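 further: cells transiently co-express mutant CFTR-F508del with the halide-sensitive YFP; corrector assay measuring rescue of mutant channel to the surface after 24 h compound exposure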
FGF22 binding: binders of recombinant human FGF22 by thermal shift; Q9HCT0; SYPRO orange fluorescence; percent of sucrose octasulfate shift, DMSO zero; activity (Tm shift, normalised), % at 9.99 µM; 1.5% of 340,000 active;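 active means mean Tm shift, scaled 0 neutral to 100 positive control, at about 1.3% or above, every replicate too, limit read from the data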
Target sequence (Q9HCT0 whole entry, looked up): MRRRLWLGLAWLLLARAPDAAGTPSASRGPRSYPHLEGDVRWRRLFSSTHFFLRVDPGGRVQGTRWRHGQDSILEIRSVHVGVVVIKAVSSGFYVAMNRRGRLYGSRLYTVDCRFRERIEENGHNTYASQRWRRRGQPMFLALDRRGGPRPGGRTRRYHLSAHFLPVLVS
dFosB activator: mouse delta FosB homodimer activation; P13346; purified delta FosB, TAMRA-CDK5 oligo fluorescence polarization; percent of positive-control signal above neutral wells; activation, % at 25 µM; 0.99% of 340,000 active; AID 493131;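 active means mean activation above about 17%, with every replicate also reaching it, limit read from the data, passing the limit was not always enough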
Target sequence (P13346 whole entry, looked up): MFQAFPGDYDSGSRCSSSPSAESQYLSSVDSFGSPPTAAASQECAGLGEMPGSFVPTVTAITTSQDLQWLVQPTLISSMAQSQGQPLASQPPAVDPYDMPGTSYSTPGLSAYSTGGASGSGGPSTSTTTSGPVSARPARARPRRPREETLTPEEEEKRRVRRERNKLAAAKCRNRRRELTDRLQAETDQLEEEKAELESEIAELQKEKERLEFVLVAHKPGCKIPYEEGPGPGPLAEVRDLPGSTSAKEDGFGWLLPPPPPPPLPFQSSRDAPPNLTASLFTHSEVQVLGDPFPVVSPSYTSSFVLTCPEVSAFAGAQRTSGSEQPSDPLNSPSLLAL
S100A4 inh HTS: blocks human S100A4 binding to myosin IIA peptide; P26447; S100A4/TAMRA-MyoIIA peptide fluorescence polarization; inhibition, % at 10.7 µM; 0.14% of 360,000 active; AID 652163;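 active means mean inhibition of at least 70% across replicates, with every replicate also reaching that level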
Target sequence (P26447 whole entry, looked up): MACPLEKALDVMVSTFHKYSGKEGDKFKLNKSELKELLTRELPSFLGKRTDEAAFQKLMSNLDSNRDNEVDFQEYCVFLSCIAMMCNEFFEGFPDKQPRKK
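Test system – S100A4 monomer (human) · Compound – single-point compound testing · Schedule – 5 min incubation before reading · Probe or stimulus – TAMRA-labelled myosin IIA heavy-chain peptide probe, 5 nM · Benchmarks – neutral control DMSO, positive control TFP · Medium – Calcium-containing HEPES buffer, pH 7.2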
The depositor's hits bear a star; nt = no result given; + = active, no number.

SMILES | F508del corr | FGF22 binding | dFosB activator | S100A4 inh HTS
CCOc1cc(NC(=S)NCc2ccccc2)c(OCC)cc1NC(=O)C(C)C | 2.0 | 0.0 | -2.1 | 4.7
COc1cccc(S(=O)(=O)N(C)C[C@@H]2Oc3ncc(C#CC(C)C)cc3C(=O)N([C@H](C)CO)C[C@@H]2C)c1 | nt | 0.0 | nt | 11.7
O=C1NCCc2c1[nH]c1ccc([N+](=O)[O-])cc21 | 11.4* | -0.1 | -6.2 | 1.4
Cc1onc(-c2ccccc2)c1C(=O)Nc1cc(C(F)(F)F)ccc1N1CCOCC1 | nt | nt | -6.4 | nt
CC(=O)O[C@H]1C(=O)[C@@]2(C)C([C@H](OC(=O)c3ccccc3)[C@]3(O)C[C@H](OC(=O)[C@H](O)[C@@H](NC(=O)c4ccccc4)c4ccccc4)C(C)=C1C3(C)C)[C@]1(OC(C)=O)CO[C@@H]1C[C@H]2O (some centres not stated) | 17.9* | 0.0 | -8.3 | 21.7
COc1ccc(N=Cc2ccccc2O)cc1 | 4.9 | nt | -3.3 | 6.3
Nc1ccc(Cc2ccc([N+](=O)[O-])cc2)cc1 | 2.9 | 43.1* | 7.9 | -5.7
CCOC(=O)N1CCN(C(=O)C(=O)NNC(=O)COc2ccc(Cl)c(C)c2)CC1 | nt | nt | 8.7 | nt
O=C(C[C@H]1CC[C@@H]2[C@H](COC[C@@H](O)CN2C(=O)c2cccnc2)O1)NCc1ccc(-c2ccccc2)cc1 | -4.5 | 0.2 | nt | -27.2
COc1ccc(C(=O)Nc2c(N)nc(SCC(=O)Nc3ccc(NC(C)=O)cc3)[nH]c2=O)cc1 | 2.5 | -0.2 | 8.2 | -4.4
O=C(NNC1=Nc2ccccc2SC1)c1ccc(F)cc1 | 0.6 | 0.0 | -9.1 | 6.5
COc1ccc(-c2ccc3c(=O)cc(-c4ccsc4)oc3c2)cn1 | 1.8 | 0.2 | -140.8 | 39.0
N#Cc1nc(NCC(F)F)nc(Nc2cc(F)cc(F)c2)n1 | 8.0* | nt | -11.0 | nt
Cc1nc(Cc2nnc(SCC(=O)N3CC(=O)Nc4ccccc43)o2)cs1 | 1.7 | 0.0 | -3.2 | -0.3
C[C@@H]1CCCCO[C@H](CN(C)C(=O)C2CCCCC2)[C@@H](C)CN([C@@H](C)CO)C(=O)c2cc(N(C)C)ccc2O1 | 2.5 | nt | nt | nt
C[C@@H]1CN([C@@H](C)CO)C(=O)c2cc(NC(=O)Nc3ccccc3)ccc2O[C@@H](C)CCCCO[C@H]1CN(C)Cc1ccc2c(c1)OCO2 | -0.4 | -0.2 | nt | -4.4
COc1ccc(/C=N\NC(=O)c2ccccc2[N+](=O)[O-])cc1COc1c(F)c(F)c(F)c(F)c1F | -0.6 | 4.1* | 0.5 | 9.1
O=C(Cn1cnc2c(nnn2Cc2ccc(F)cc2)c1=O)NCc1ccccc1 | 5.0 | 0.5 | 3.0 | -3.9
O=C(NC(=S)N1CCN(c2nc(-c3ccccc3)cs2)CC1)c1cncc(Br)c1 | 0.6 | 43.3* | -11.1 | -4.1
COc1ccc(NC(=O)Nc2ccc3c(c2)C(=O)N([C@H](C)CO)C[C@H](C)[C@@H](CN(C)CC2CC2)OCCCC[C@H](C)O3)cc1 | -2.9 | -0.3 | nt | -4.2
COC(=O)/C=C/c1ccccc1S(=O)(=O)N(Cc1ccccc1)Cc1ccco1 | 8.3* | nt | -5.7 | nt
FC(F)(F)c1cnc(C(c2ccccc2)c2ncn[nH]2)c(Cl)c1 (configuration not stated) | -3.3 | 43.3* | -1.0 | 3.1
C=CCN1C=C(C(C)=O)C(=O)CC1 | 1.8 | -0.5 | 8.0 | -1.2
COCC(=O)N1C[C@H](C)[C@@H](OC)CN(C)C(=O)c2cc(NC(=O)C3CCC3)ccc2OC[C@H]1C | -2.8 | 0.5 | nt | 0.4
C/C(N)=C(/C#N)C(=O)COC(=O)CNS(=O)(=O)c1c(F)cccc1F | -0.3 | 43.5* | 0.2 | -2.3
SMILES | F508del corr | FGF22 binding | dFosB activator | S100A4 inh HTS
Nc1ccc2c(c1)C(=O)c1cc(N)c(Cl)cc1-2 | 1.1 | 42.9* | 7.1 | -0.9
O=C(CNC1CCCCC1)NN=C(c1ccccc1)c1ccccc1 | 11.9* | 0.1 | 5.6 | -2.7
CCNC(=O)C[C@@H]1CC[C@@H](NS(=O)(=O)c2ccc(F)cc2)[C@@H](CO)O1 | 0.9 | -0.1 | nt | -36.8
O[Si](CCCN1CCCCC1)(c1ccc(F)cc1)C1CCCCC1 (configuration not stated) | 8.8* | -0.1 | 1.3 | -3.7
CS(=O)(=O)N1[C@H](C(=O)NCC2CC2)[C@@H](CO)[C@@H]2Cn3c(ccc(-c4ccccc4F)c3=O)[C@@H]21 | -0.9 | nt | nt | 7.1
CSc1nc2ccc(NC(=O)C3=NNC(=O)CC3)cc2s1 | -2.5 | 43.3* | -1.1 | 0.3
Cc1cc2c(cc1S(=O)(=O)N1CCN(c3cccc(C)c3C)CC1)OCCN2C | 1.9 | 0.3 | -5.2 | 152.6*
C[C@@H]1CN([C@H](C)CO)C(=O)c2cc(NC(=O)Nc3cccc4ccccc34)ccc2O[C@H]1CN(C)Cc1ccc(-c2ccccc2)cc1 | 6.4 | -0.7 | nt | -9.8
CCOC(=O)Cn1cnc2sc3c(c2c1=O)CCC3 | nt | nt | -4.8 | nt
COC(=O)c1nc(Cl)c(Cl)c(N)c1Cl | -3.2 | 0.1 | -6.4 | -5.2
CC(NC(=O)COC(=O)/C=C/c1cccc(F)c1)c1ccccc1 (configuration not stated) | -0.3 | -0.1 | 0.6 | -1.5
O=S(=O)(c1cccc2cccnc12)N1CCN(c2ccccn2)CC1 | -0.5 | 42.9* | 1.8 | 0.2
COc1ccc(CCNC(=O)CCCNC(=O)Cn2cnc3sc(C)c(C)c3c2=O)cc1OC | 3.4 | 43.5* | -0.7 | -8.3
COc1cccc2c1C(=O)c1c(O)c3c(c(O)c1C2=O)CC(O)(C(=O)CO)CC3OC1CC(N(C)C)C(O)C(C)O1 (configuration not stated) | 25.2* | -0.4 | -382.0 | +
COc1ccc(OC)c(NC(=O)c2[nH]c(C)c(C(C)=O)c2C)c1 | nt | nt | -8.3 | nt
CC(=O)O[C@H]1C(=O)[C@]2(C)[C@H]([C@H](OC(=O)c3ccccc3)[C@]3(O)C[C@H](OC(=O)[C@H](O)[C@@H](NC(=O)c4ccccc4)c4ccccc4)C(C)=C1C3(C)C)[C@]1(OC(C)=O)CO[C@@H]1C[C@@H]2O | 10.2* | -0.1 | 2.5 | -0.8
CO[C@H]1CN(C)C(=O)c2cc(NC(=O)C3CC3)ccc2OC[C@@H](C)N(Cc2ccccc2)C[C@H]1C | 2.5 | 0.3 | nt | 6.3
COc1cc(OC)cc(-c2nc3ccccc3c(=O)n2OC(=O)c2ccc(Br)cc2)c1 | -1.2 | 1.7* | 2.1 | 0.6
Cc1ccc(N2C3=C(C(=O)CC(C)(C)C3)C(c3cn(C)nc3C)C3=C2CC(C)(C)CC3=O)cc1 | -1.8 | 0.1 | -12.1 | 112.2*
C/C(=N/NC(=O)OC(C)(C)C)c1ccco1 | 2.8 | 43.6* | -4.6 | -0.8
Cc1cc2nc(-c3ccccc3O)[nH]c2cc1C | 1.3 | -0.1 | 11.2 | 19.1
Cc1ccc(S(=O)(=O)N(C)C[C@H]2OCCCC[C@H](C)Oc3ccc(NC(=O)Nc4ccc5c(c4)OCO5)cc3C(=O)N([C@@H](C)CO)C[C@H]2C)cc1 | 2.5 | -0.4 | nt | -21.2
O=C(Oc1ccc(Br)cc1)c1n[nH]c(=O)c2ccccc12 | 0.3 | 43.1* | 10.7 | 0.5
